From ChEMBL document CHEMBL4014345, “Development of Selective Clk1 and -4 Inhibitors for Cellular Depletion of Cancer-Relevant Proteins” (J Med Chem, 2017)
pIC50: −log10 of the molar value. Active and inactive are the calls of the source. The rule behind the calls is not given here.

Key:
[1] = biological target: T1, Dual specificity protein kinase CLK1 (Homo sapiens, UniProt P49759); assay: Inhibition of recombinant human GST-tagged Clk1 expressed in Escherichia coli using RS repeat substrate peptide after 15 mins in presence of [gamma-32]-ATP
Target sequence in this assay (P49759 whole entry): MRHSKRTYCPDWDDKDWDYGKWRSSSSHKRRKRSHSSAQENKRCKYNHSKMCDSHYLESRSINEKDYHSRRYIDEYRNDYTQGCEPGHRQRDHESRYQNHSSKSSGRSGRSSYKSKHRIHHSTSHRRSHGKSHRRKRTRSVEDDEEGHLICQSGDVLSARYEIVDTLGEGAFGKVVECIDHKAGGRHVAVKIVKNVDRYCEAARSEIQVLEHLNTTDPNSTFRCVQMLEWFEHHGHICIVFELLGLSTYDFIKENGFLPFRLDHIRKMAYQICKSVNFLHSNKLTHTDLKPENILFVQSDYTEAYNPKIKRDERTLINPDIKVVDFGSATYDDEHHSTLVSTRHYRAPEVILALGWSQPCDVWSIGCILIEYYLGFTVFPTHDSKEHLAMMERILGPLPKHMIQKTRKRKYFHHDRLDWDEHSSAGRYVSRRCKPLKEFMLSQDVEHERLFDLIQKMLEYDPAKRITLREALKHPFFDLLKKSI

[2] = biological target: T2, Dual specificity protein kinase CLK1/CLK4 (Homo sapiens, UniProt Q9HAZ1+P49759); assay: Inhibition of CLK1/4 in human T24 cells assessed as down regulation of EGFR expression at 5 uM after 3 days by Western blot analysis relative to control; type: cell-based
In short: (§1)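 T24 or MDA-MB-231 cells were grown in DMEM to 70% confluency. The medium was replaced with compound diluted in DMEM, and cells were kept 3 days. Total protein was immunoblotted with monoclonal antibodies in 3% BSA/PBS against EGFR, p70S6K α, PARP-1, ERK2, HDAC1, CD44, PCNA and GRP94.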

[3] = biological target: T1, Dual specificity protein kinase CLK1; assay: Inhibition of recombinant human GST-tagged Clk1 expressed in Escherichia coli at 100 nM using RS repeat substrate peptide after 15 mins in presence of [gamma-32]-ATP
Target sequence in this assay (P49759 whole entry, looked up): as the sequence (P49759 whole entry) above

[4] = biological target: Serine/threonine-protein kinase haspin (Homo sapiens) (UniProt Q8TF76); assay: Inhibition of MBP-Haspin (unknown origin) at 1 uM after 10 mins by TR-FRET assay
In short: (§2)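 Tested in a commercial kinase profiling panel at an ATP concentration of 100 μM. Data are the mean of duplicates that differed by less than 7%.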

[5] = biological target: Dual specificity protein kinase CLK2 (Mus musculus) (UniProt O35491); assay: Inhibition of recombinant GST-tagged mouse CLK2 using GRSRSRSRSRSR as substrate at 1 uM after 30 mins in presence of [gamma-32P]-ATP by scintillation counting method
[6] = biological target: Dual specificity protein kinase CLK2 (Mus musculus, UniProt O35491); assay: Inhibition of recombinant GST-tagged mouse CLK2 using GRSRSRSRSRSR as substrate after 30 mins in presence of [gamma-32P]-ATP by scintillation counting method
[7] = biological target: Dual specificity protein kinase CLK4 (Mus musculus) (UniProt O35493); assay: Inhibition of recombinant GST-tagged mouse CLK4 using GRSRSRSRSRSR as substrate at 1 uM after 30 mins in presence of [gamma-32P]-ATP by scintillation counting method
[8] = biological target: Serine/threonine-protein kinase 17A (Homo sapiens) (UniProt Q9UEE5); assay: Inhibition of STK17A (unknown origin) at 1 uM after 15 mins; in short: as §2
[9] = biological target: SRSF protein kinase 1 (Homo sapiens) (UniProt Q96SB4); assay: Inhibition of SRPK1 (unknown origin) at 1 uM; in short: as §2
[10] = biological target: Myosin light chain kinase 2, skeletal/cardiac muscle (Homo sapiens) (UniProt Q9H1R3); assay: Inhibition of MLCK2 (unknown origin) at 1 uM after 15 mins; in short: as §2
[11] = biological target: Dual specificity tyrosine-phosphorylation-regulated kinase 4 (Homo sapiens) (UniProt Q9NR20); assay: Inhibition of DYRK4 (unknown origin) using KKISGRLSPIMTEQ-NH2 as substrate at 1 uM after 15 mins in presence of [gamma-32P]-ATP
T-24 [12] = assay: Cytotoxicity against human T24 cells assessed as growth inhibition after 5 days by MTT assay; type: functional; conditions: T-24, 120 h
In short: (§3)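 They were seeded at 5000 cells per well onto compound or DMSO (0.2% final). Plates were kept 5 days at 37 °C in 5% CO2 with no medium change, then read by MTT.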

MDA-MB-231 [13] = assay: Cytotoxicity against human MDA-MB-231 cells assessed as growth inhibition after 5 days by MTT assay; type: functional; conditions: MDA-MB-231, 120 h; in short: as §3
T47D = assay: Cytotoxicity against human T47D cells assessed as growth inhibition after 5 days by MTT assay; type: functional; conditions: 120 h; in short: as §3
[14] = Cytotoxicity against HEK293 cells assessed as growth inhibition; type: cell-based; conditions: human
In short: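 Cytotoxicity was tested in proliferating HEK293 cells with GI50 as the read-out. Data are the mean of at least two independent experiments.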

PBL = assay: Cytotoxicity against human PBL after 2 days by MTT assay; type: cell-based; conditions: 48 h
In short: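 Cells plated at 30 000 per well with test compounds or DMSO control for 2 days, then MTT read-out. LC50 reported as the mean of at least two independent experiments.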

[15] = biological target: T2, Dual specificity protein kinase CLK1/CLK4; assay: Inhibition of CLK1/4 in human T24 cells assessed as down regulation of EGFR expression after 3 days by Western blot analysis; type: cell-based; in short: as §1
[16] = biological target: T2, Dual specificity protein kinase CLK1/CLK4; assay: Inhibition of CLK1/4 in human T24 cells assessed as down regulation of HDAC1 expression after 3 days by Western blot analysis; type: cell-based; in short: as §1
[17] = biological target: T2, Dual specificity protein kinase CLK1/CLK4; assay: Inhibition of CLK1/4 in human T24 cells assessed as down regulation of EGFR expression at 1.25 uM after 3 days by Western blot analysis relative to control; type: cell-based; in short: as §1
[18] = biological target: T2, Dual specificity protein kinase CLK1/CLK4; assay: Inhibition of CLK1/4 in human T24 cells assessed as down regulation of HDAC1 expression at 10 uM after 3 days by Western blot analysis relative to control; type: cell-based; in short: as §1
[19] = biological target: T2, Dual specificity protein kinase CLK1/CLK4; assay: Inhibition of CLK1/4 in human T24 cells assessed as down regulation of HDAC1 expression at 5 uM after 3 days by Western blot analysis relative to control; type: cell-based; in short: as §1
[20] = biological target: T2, Dual specificity protein kinase CLK1/CLK4; assay: Inhibition of CLK1/4 in human MDA-MB-231 cells assessed as down regulation of EGFR expression at 20 uM after 3 days by Western blot analysis relative to control; type: cell-based; in short: as §1
[21] = biological target: T2, Dual specificity protein kinase CLK1/CLK4; assay: Inhibition of CLK1/4 in human MDA-MB-231 cells assessed as down regulation of EGFR expression at 2.5 uM after 3 days by Western blot analysis relative to control; type: cell-based; in short: as §1
[22] = biological target: T2, Dual specificity protein kinase CLK1/CLK4; assay: Inhibition of CLK1/4 in human MDA-MB-231 cells assessed as down regulation of S6 kinase expression at 20 uM after 3 days by Western blot analysis relative to control; type: cell-based; in short: as §1
[23] = biological target: T2, Dual specificity protein kinase CLK1/CLK4; assay: Inhibition of CLK1/4 in human MDA-MB-231 cells assessed as down regulation of S6 kinase expression at 10 uM after 3 days by Western blot analysis relative to control; type: cell-based; in short: as §1
[24] = biological target: T2, Dual specificity protein kinase CLK1/CLK4; assay: Inhibition of CLK1/4 in human MDA-MB-231 cells assessed as down regulation of S6 kinase expression at 2.5 uM after 3 days by Western blot analysis relative to control; type: cell-based; in short: as §1
[25] = biological target: T2, Dual specificity protein kinase CLK1/CLK4; assay: Inhibition of CLK1/4 in human HepG2 cells assessed as down regulation of HDAC1 expression at 20 uM after 3 days by Western blot analysis relative to control; type: cell-based
In short: (§4)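 HepG2 cells were grown in DMEM to 70% confluency, then the medium was replaced with compound diluted in DMEM. After 3 days, total protein was immunoblotted with monoclonal antibodies including HDAC1 and p70S6K.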

[26] = biological target: T2, Dual specificity protein kinase CLK1/CLK4; assay: Inhibition of CLK1/4 in human HepG2 cells assessed as down regulation of S6 kinase expression at 20 uM after 3 days by Western blot analysis relative to control; type: cell-based; in short: as §4
T-24 [27] = assay: Down regulation of CD44 expression in human T24 cells at 1.25 to 10 uM after 3 days by Western blot analysis; type: functional, cell-based; in short: as §1
MDA-MB-231 [28] = assay: Down regulation of PCNA expression in human MDA-MB-231 cells at 2.5 to 20 uM after 3 days by Western blot analysis; type: functional, cell-based; in short: as §1

Chain of Myosin light chain kinase 2, skeletal/cardiac muscle (Homo sapiens) (Q9H1R3 whole entry): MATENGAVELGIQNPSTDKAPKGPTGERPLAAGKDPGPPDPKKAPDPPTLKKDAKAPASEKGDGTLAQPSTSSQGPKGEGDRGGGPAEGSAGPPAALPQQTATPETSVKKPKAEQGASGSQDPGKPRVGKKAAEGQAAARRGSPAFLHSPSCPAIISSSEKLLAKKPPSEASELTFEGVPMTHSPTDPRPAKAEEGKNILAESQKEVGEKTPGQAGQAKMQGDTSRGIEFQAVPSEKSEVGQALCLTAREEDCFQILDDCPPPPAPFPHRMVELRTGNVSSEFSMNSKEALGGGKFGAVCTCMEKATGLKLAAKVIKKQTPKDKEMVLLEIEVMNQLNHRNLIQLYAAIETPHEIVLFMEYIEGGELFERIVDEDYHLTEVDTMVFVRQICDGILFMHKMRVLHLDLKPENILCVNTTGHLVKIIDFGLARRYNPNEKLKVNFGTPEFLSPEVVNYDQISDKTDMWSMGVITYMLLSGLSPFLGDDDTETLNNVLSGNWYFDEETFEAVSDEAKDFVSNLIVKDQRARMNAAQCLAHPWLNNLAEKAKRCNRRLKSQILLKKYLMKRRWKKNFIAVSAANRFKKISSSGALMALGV
Chain of SRSF protein kinase 1 (Homo sapiens) (Q96SB4 whole entry): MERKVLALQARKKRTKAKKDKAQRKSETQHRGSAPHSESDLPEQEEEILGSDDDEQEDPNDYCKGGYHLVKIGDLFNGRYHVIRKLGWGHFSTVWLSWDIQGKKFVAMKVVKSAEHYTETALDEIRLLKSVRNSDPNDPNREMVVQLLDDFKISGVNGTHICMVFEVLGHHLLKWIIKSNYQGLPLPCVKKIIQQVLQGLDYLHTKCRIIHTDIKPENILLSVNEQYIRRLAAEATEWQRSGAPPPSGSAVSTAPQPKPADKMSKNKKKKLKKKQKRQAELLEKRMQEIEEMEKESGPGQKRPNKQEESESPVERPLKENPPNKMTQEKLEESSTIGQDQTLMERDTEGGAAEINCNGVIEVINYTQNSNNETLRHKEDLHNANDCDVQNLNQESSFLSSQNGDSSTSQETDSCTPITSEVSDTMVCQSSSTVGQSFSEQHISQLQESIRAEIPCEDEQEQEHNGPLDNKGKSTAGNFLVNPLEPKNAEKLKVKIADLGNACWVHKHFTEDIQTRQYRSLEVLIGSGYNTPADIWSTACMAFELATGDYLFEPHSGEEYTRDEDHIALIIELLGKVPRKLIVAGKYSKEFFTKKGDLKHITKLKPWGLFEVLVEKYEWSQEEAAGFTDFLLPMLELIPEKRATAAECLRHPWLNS
Chain of Dual specificity protein kinase CLK2 (O35491 whole entry): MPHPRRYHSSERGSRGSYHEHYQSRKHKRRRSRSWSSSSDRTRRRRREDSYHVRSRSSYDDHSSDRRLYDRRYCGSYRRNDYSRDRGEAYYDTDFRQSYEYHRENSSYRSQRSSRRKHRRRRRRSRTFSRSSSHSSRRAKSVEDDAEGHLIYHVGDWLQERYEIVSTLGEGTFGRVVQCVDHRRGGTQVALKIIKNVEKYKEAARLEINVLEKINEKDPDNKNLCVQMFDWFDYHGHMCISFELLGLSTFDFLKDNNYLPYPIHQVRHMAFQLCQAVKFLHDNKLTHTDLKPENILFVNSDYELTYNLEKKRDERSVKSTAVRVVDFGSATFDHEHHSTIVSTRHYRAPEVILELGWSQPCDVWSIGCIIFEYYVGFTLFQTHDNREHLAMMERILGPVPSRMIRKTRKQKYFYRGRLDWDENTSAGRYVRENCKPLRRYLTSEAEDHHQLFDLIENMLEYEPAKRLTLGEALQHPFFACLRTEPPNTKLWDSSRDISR
Chain of Dual specificity protein kinase CLK2 (Mus musculus) (O35491 whole entry, looked up): as the sequence (O35491 whole entry) above
Chain of Dual specificity tyrosine-phosphorylation-regulated kinase 4 (Homo sapiens) (Q9NR20 whole entry): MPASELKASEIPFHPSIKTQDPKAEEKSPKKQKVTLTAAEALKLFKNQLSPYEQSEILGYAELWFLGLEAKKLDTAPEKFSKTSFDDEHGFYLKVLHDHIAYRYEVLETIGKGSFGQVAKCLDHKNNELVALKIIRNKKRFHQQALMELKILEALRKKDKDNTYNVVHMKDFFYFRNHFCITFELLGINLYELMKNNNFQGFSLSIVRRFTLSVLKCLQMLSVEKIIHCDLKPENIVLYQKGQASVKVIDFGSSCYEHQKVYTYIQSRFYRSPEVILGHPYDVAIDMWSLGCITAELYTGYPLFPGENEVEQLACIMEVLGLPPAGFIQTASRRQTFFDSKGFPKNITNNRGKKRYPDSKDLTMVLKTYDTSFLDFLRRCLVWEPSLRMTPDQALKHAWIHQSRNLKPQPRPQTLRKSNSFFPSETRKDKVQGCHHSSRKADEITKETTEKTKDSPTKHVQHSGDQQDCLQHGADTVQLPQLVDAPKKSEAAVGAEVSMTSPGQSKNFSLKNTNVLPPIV
Chain of Dual specificity protein kinase CLK4 (Mus musculus) (O35493 whole entry, looked up): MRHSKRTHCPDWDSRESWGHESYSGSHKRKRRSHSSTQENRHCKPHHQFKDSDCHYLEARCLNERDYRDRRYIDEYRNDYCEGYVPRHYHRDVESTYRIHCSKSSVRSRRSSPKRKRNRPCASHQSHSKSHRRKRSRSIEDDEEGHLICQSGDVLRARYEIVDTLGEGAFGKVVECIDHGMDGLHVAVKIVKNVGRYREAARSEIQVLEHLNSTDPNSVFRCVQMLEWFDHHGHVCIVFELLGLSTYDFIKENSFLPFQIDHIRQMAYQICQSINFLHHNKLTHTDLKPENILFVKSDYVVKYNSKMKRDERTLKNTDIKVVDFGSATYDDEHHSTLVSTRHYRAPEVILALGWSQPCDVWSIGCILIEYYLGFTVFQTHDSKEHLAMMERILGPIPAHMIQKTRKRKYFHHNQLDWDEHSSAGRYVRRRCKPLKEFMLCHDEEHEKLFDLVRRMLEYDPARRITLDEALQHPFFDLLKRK
Chain of Serine/threonine-protein kinase 17A (Homo sapiens) (Q9UEE5 whole entry): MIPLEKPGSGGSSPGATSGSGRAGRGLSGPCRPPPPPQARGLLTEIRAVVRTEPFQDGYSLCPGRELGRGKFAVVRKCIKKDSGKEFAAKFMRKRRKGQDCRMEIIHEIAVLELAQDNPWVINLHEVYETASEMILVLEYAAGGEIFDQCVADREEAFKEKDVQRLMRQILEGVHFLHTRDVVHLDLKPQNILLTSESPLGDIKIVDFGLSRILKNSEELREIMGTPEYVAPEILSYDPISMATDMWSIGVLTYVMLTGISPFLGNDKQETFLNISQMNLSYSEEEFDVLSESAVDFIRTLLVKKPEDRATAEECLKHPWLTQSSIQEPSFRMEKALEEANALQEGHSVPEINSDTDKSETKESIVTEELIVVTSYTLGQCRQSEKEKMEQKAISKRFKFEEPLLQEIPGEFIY
Chain of Serine/threonine-protein kinase haspin (Homo sapiens) (Q8TF76 whole entry): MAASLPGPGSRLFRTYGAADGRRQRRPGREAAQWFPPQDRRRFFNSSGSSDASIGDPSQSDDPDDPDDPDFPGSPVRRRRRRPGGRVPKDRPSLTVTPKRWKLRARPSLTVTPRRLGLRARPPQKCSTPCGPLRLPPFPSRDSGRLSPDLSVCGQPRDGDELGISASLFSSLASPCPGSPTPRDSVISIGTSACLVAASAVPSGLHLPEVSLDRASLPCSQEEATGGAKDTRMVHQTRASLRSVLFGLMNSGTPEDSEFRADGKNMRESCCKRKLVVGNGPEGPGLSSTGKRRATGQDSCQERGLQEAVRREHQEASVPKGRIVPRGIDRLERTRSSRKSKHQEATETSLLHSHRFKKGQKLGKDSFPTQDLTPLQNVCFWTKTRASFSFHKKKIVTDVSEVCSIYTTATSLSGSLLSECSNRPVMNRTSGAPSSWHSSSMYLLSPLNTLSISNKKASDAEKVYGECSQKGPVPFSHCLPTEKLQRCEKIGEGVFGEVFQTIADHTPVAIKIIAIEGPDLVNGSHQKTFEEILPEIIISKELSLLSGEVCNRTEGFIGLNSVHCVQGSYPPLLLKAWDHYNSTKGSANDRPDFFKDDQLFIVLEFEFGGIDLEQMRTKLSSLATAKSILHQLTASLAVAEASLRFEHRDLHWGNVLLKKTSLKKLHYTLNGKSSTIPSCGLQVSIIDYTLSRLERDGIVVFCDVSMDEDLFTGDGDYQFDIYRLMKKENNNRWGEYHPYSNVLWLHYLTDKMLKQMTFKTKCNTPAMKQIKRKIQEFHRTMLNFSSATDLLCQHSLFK

COc1ccc2sc(C(=O)N(C)Cc3cccc(F)c3)cc2c1
pIC50 [1]: 8.15 to 8.16
inhibition [2]: 52.6%
inhibition [3]: 80%
inhibition [4]: 12%
inhibition [5]: 86%
pIC50 [6]: 7.72
inhibition [7]: 101%
inhibition [8]: 32%
inhibition [9]: 2%
inhibition [10]: inactive
inhibition [11]: inactive
GI50 (T-24 [12]): 600 nM
GI50 (MDA-MB-231 [13]): 9.6 µM
GI50 (T47D): 15.3 µM
GI50 [14]: > 30 µM
LC50 (PBL): 29.4 µM
IC50 [15]: 2.2 µM
inhibition [15]: Dose-dependent effect
IC50 [16]: 9.5 µM
inhibition [16]: Dose-dependent effect
inhibition [17]: 48.3%
inhibition [18]: 50.2%
inhibition [19]: 47.6%
inhibition [20]: 56.2%
inhibition [21]: 47.5%
inhibition [22]: 41.4%
inhibition [23]: 33.1%
inhibition [24]: 12.1%
inhibition [25]: 44%
inhibition [26]: 44%
Activity (T-24 [27]): inactive
Activity (MDA-MB-231 [28]): inactive
